# According to ChEMBL document CHEMBL3763017, “Synthesis and evaluation of dual antiplatelet activity of bispidine derivatives of N-substituted pyroglutamic acids” (Eur J Med Chem, 2016):
# The source made the active and inactive calls. The rule behind the calls is not given here.
# Columns and labels:
# Mus musculus [1] = test: Antithrombotic activity in Swiss albino mouse assessed as protection against collagen-epinephrine induced pulmonary thromboembolism at 30 umol/kg, po after 1 hr; type: functional
# Method in brief: (§1)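 Male Swiss albino mice (18–22 g) dosed orally in 0.5% carboxymethyl cellulose 1, 2, 4, 6, 12 or 24 h before challenge. Collagen (150 μg/ml) plus adrenaline (50 μg/ml) injected into the tail vein. Dead or hind-limb-paralysed mice counted over 15 min and expressed as % protection. Ten mice per drug group, five for vehicle.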
# [2] = Antiplatelet activity in human platelet rich plasma assessed as inhibition of collagen-induced platelet aggregation at 30 uM preincubated for 5 mins followed by collagen stimulation by turbidimetry; type: functional
# Method in brief: (§2)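 Human PRP (1×10^8 platelets/ml) from healthy-donor blood spun at 1000 rpm for 10 min. Pre-treated 5 min with compound or 0.4% DMSO vehicle, then agonist added at 37 °C. Light-transmission aggregometry run at least 5–10 min; % aggregation calculated. Single-point screens at 30 μM, n = 3; mean ± SEM.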
# [3] = Antiplatelet activity in human platelet rich plasma assessed as inhibition of U46619-induced platelet aggregation at 30 uM preincubated for 5 mins followed by U46619 stimulation by turbidimetry; type: functional; method in brief: as §2
# Mus musculus [4] = test: Antithrombotic activity in ferric chloride-induced Swiss albino mouse arterial thrombosis model assessed as prolonged time to occlusion at 20 umol/kg, po measured after 4 hrs (reference value: 9.5 +/- 0.4 mins); type: functional
# Platelet [5] = test: Inhibition of U46619-induced protein tyrosine phosphorylation in human platelets preincubated at 3 to 100 uM for 5 mins followed by U46619 stimulation for 10 mins by Western blot analysis; type: functional, cell-based
# Method in brief: (§3)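 Washed human platelets in Tyrode-HEPES pH 7.4 preincubated 5 min at 37 °C with 0.4% DMSO or compound (3–100 μM). Stimulated 10 min with collagen (1 μg/ml) or U46619 (0.25 μg/ml). Stopped with boiling Laemmli buffer; SDS-PAGE and anti-phosphotyrosine (4G10) immunoblot. Three separate experiments.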
# Platelet [6] = test: Inhibition of collagen-induced protein tyrosine phosphorylation in human platelets preincubated at 3 to 100 uM for 5 mins followed by collagen stimulation for 10 mins by Western blot analysis; type: functional, cell-based; method in brief: as §3
# Platelet [7] = test: Inhibition of human platelet adhesion over collagen at 30 uM for 15 mins in absence of Mg2+ by microplate reader analysis; type: functional; settings: 0.25 h
# Method in brief: (§4)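 Wells coated overnight with fibrillar type I collagen and blocked with BSA. Washed platelets (1×10^8/ml) preincubated 15 min at 37 °C with compound or DMSO, then allowed to adhere 1 h at room temperature in Tyrode-HEPES with 1 mM Mg2+ or with Mg2+ replaced by 50 μM EDTA. Adherent cells quantified with p-nitrophenyl phosphate in citrate pH 5.4 (60 min, 25 °C), NaOH stop, A405.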
# Platelet [8] = test: Inhibition of human platelet adhesion over collagen for 15 mins in absence of Mg2+ by microplate reader analysis; type: functional, cell-based; method in brief: as §4
# Platelet [9] = test: Inhibition of human platelet adhesion over collagen at 300 uM for 15 mins in absence of Mg2+ by microplate reader analysis; type: functional, cell-based; method in brief: as §4
# Platelet [10] = test: Inhibition of human platelet adhesion over collagen at 300 uM for 15 mins in presence of Mg2+ by microplate reader analysis; type: functional, cell-based; method in brief: as §4
# Platelet [11] = test: Inhibition of human platelet adhesion over collagen at 30 uM for 15 mins in presence of Mg2+ by microplate reader analysis; type: functional; settings: 0.25 h; method in brief: as §4
# Platelet [12] = test: Inhibition of human platelet adhesion over collagen for 15 mins in presence of Mg2+ by microplate reader analysis; type: functional, cell-based; method in brief: as §4
# Plasma [13] = test: Anticoagulant activity in human plasma assessed as activated partial thromboplastin time at 30 to 300 uM; type: functional, cell-free
# Method in brief: (§5)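 Human plasma from healthy donors, blood collected in CPD 1:7 and spun twice to give platelet-poor plasma. TT, PT and aPTT determined with commercial kits on a coagulometer. Hirudin 1 μg/ml served as reference anticoagulant; 0.4% DMSO vehicle.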
# Plasma [14] = test: Anticoagulant activity in human plasma assessed as prothrombin time at 30 to 300 uM; type: functional, cell-free; method in brief: as §5
# Plasma [15] = test: Anticoagulant activity in human plasma assessed as thrombin time at 30 to 300 uM; type: functional, cell-free; method in brief: as §5
# [16] = Antiplatelet activity in human platelet rich plasma assessed as inhibition of collagen-induced platelet aggregation preincubated for 5 mins followed by collagen stimulation by turbidimetry; type: functional
# [17] = Antiplatelet activity in human platelet rich plasma assessed as inhibition of U46619-induced platelet aggregation preincubated for 5 mins followed by U46619 stimulation by turbidimetry; type: functional
# Platelet [18] = test: Antiplatelet activity in human platelet rich plasma assessed as inhibition of ADP-induced platelet aggregation up to 300 uM preincubated for 5 mins followed by ADP stimulation by turbidimetry; type: functional
# Platelet [19] = test: Antiplatelet activity in human platelet rich plasma assessed as inhibition of TRAP-induced platelet aggregation up to 300 uM preincubated for 5 mins followed by TRAP stimulation by turbidimetry; type: functional
# Platelet [20] = test: Antiplatelet activity in human platelet rich plasma assessed as inhibition of CRP-XL-induced platelet aggregation up to 300 uM preincubated for 5 mins followed by CRP-XL stimulation by turbidimetry; type: functional
# Platelet [21] = test: Antiplatelet activity in human platelet rich plasma assessed as inhibition of ristocetin-induced platelet aggregation up to 300 uM preincubated for 5 mins followed by ristocetin stimulation by turbidimetry; type: functional
# Platelet [22] = test: Antiplatelet activity in human platelet rich plasma assessed as inhibition of arachidonic acid-induced platelet aggregation up to 300 uM preincubated for 5 mins followed by arachidonic acid stimulation by turbidimetry; type: functional
# [23] = Antiplatelet activity in human platelet rich plasma assessed as inhibition of arachidonic acid-induced platelet aggregation at 300 to 500 uM preincubated for 5 mins followed by arachidonic acid stimulation by turbidimetry; type: functional
# Mus musculus [24] = test: Antithrombotic activity in Swiss albino mouse assessed as protection against collagen-epinephrine induced pulmonary thromboembolism at 30 umol/kg, po after 4 hrs; type: functional; method in brief: as §1
# Mus musculus [25] = test: Toxicity in Swiss albino mouse assessed as bleeding time at 30 umol/kg, po administered as single dose measured after 1 hr (reference value: 3.5 +/- 0.3 mins); type: organism-based; settings: in vivo
# Mus musculus [26] = test: Toxicity in Swiss albino mouse assessed as bleeding time at 30 umol/kg, po administered as single dose measured after 4 hrs (reference value: 3.5 +/- 0.3 mins); type: organism-based; settings: in vivo
# Aorta [27] = test: Inhibition of U46619-induced vasocontraction in Sprague-Dawley rat thoracic aoritc rings at 30 uM (reference value: 89.8 +/- 8.5%); type: functional; design: scale not given: the % may be the effect or the level left
# Aorta [28] = test: Inhibition of U46619-induced vasocontraction in Sprague-Dawley rat thoracic aoritc rings at 15 uM (reference value: 89.8 +/- 8.5%); type: functional; design: scale not given: the % may be the effect or the level left
# Aorta [29] = test: Inhibition of U46619-induced vasocontraction in Sprague-Dawley rat thoracic aoritc rings at 3 and 5 uM; type: functional
# Aorta [30] = test: Inhibition of KCl-induced vasocontraction in Sprague-Dawley rat thoracic aoritc rings; type: functional
# Mus musculus [31] = test: Antithrombotic activity in ferric chloride-induced Swiss albino mouse arterial thrombosis model assessed as prolonged time to occlusion at 30 umol/kg, po measured after 4 hrs (reference value: 9.5 +/- 0.4 mins); type: functional
smiles,measurement,setting,value
Cc1ccc(CN2C(=O)CC[C@H]2C(=O)N2CC3CC(CN(C(=O)OC(C)(C)C)C3)C2)cc1,Activity,Mus musculus [1],40%
same,inhibition at 30 µM,[2],25%
O=C([C@@H]1CCC(=O)N1Cc1c(Cl)cccc1Cl)N1CC2CC(CN(Cc3ccccc3)C2)C1,inhibition at 30 µM,[3],85%
same,Activity,Mus musculus [1],40%
same,inhibition at 30 µM,[2],68%
CC(C)(C)OC(=O)N1CC2CC(C1)CN(C(=O)[C@@H]1CCC(=O)N1Cc1ccc(C#N)cc1)C2,Activity,Mus musculus [1],55%
same,inhibition at 30 µM,[2],11%
Cc1ccc(CN2C(=O)CC[C@H]2C(=O)N2CC3CC(CN(Cc4ccccc4Br)C3)C2)cc1,inhibition at 30 µM,[3],70%
same,Activity,Mus musculus [1],30%
same,inhibition at 30 µM,[2],67%
CC(C)(C)OC(=O)N1CC2CC(C1)CN(C(=O)[C@@H]1CCC(=O)N1Cc1ccc(Cl)cc1)C2,Activity,Mus musculus [1],30%
same,inhibition at 30 µM,[2],6%
Cc1ccc(CN2C(=O)CC[C@H]2C(=O)N2CC3CC(CN(Cc4ccc(Cl)cc4)C3)C2)cc1,inhibition at 30 µM,[3],81%
same,Activity,Mus musculus [1],35%
same,inhibition at 30 µM,[2],67%
O=C([C@@H]1CCC(=O)N1Cc1ccc(Br)cc1)N1CC2CC(CN(Cc3ccccc3)C2)C1,Activity,Mus musculus [1],40%
same,inhibition at 30 µM,[2],57%
O=C([C@@H]1CCC(=O)N1Cc1ccc(Cl)cc1)N1CC2CC(CN(Cc3ccccc3)C2)C1,inhibition at 30 µM,[3],80%
same,Activity,Mus musculus [1],30%
same,inhibition at 30 µM,[2],52%
Cc1ccc(CN2C(=O)CC[C@H]2C(=O)N2CC3CC(CN(C(=O)c4ccccc4)C3)C2)cc1,Activity,Mus musculus [1],40%
same,inhibition at 30 µM,[2],20.5%
O=C([C@@H]1CCC(=O)N1Cc1ccccc1)N1CC2CC(CN(Cc3ccccc3)C2)C1,Activity,Mus musculus [1],30%
same,inhibition at 30 µM,[2],44%
Cc1ccc(CN2C(=O)CC[C@H]2C(=O)N2CC3CC(CN(Cc4ccccc4)C3)C2)cc1,Activity,Mus musculus [1],25%
same,inhibition at 30 µM,[2],7%
O=C([C@@H]1CCC(=O)N1Cc1ccccc1Br)N1CC2CC(CN(Cc3ccccc3)C2)C1,Time,Mus musculus [4],13.3 min
same,inhibition,Platelet [5],Active
same,inhibition,Platelet [6],Active
same,inhibition at 30 µM,Platelet [7],27%
same,inhibition,Platelet [8],Dose-dependent effect
same,inhibition,Platelet [9],Active
same,inhibition,Platelet [10],Active
same,inhibition at 30 µM,Platelet [11],27%
same,inhibition,Platelet [12],Dose-dependent effect
same,Activity,Plasma [13],inactive
same,Activity,Plasma [14],inactive
same,Activity,Plasma [15],inactive
same,inhibition at 30 µM,[3],79%
same,Activity,Mus musculus [1],40%
same,inhibition at 30 µM,[2],86%
same,IC50,[16],1.7 µM
same,IC50,[17],7.7 µM
same,inhibition,Platelet [18],inactive
same,inhibition,Platelet [19],inactive
same,inhibition,Platelet [20],inactive
same,inhibition,Platelet [21],inactive
same,inhibition,Platelet [22],inactive
same,inhibition (INH),[23],50%
same,Activity,Mus musculus [24],60%
same,Time,Mus musculus [25],3.4 min
same,Time,Mus musculus [26],4.3 min
same,Activity,Aorta [27],14.2%
same,Activity,Aorta [28],21.8%
same,inhibition,Aorta [29],inactive
same,inhibition,Aorta [30],inactive
same,Time,Mus musculus [31],20 min
Cc1ccc(CN2C(=O)CC[C@H]2C(=O)N2CC3CC(C2)CN(S(=O)(=O)c2ccc(C)cc2)C3)cc1,Activity,Mus musculus [1],40%
same,inhibition at 30 µM,[2],37.5%
